The subject of assay [1] is Rattus norvegicus. In words: Hypolipidemic activity as percentage decrease in plasma levels of the triglyceride at 56 uM/kg administered intraperitoneally in rats. Type of assay: functional. The method, boiled down: (§1)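 Hyperlipidemia induced in rats by Triton WR 1339 (200 mg/kg ip, aqueous solution). 1 h later, test agent 56 μmol/kg in saline given ip; controls receive saline alone. Blood is drawn from the aorta 24 h after Triton, and plasma total cholesterol, LDL-cholesterol and triglyceride are determined. Groups of four to six rats; Student's t-test.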

Assay [2] concerns Rattus norvegicus. In words: Hypolipidemic activity as percentage decrease in plasma levels of the LDL-cholesterol at 168 administered perorally in rats. The class given is functional. The method, boiled down:
(§2)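 Test agent 168 μmol/kg given orally to rats 3 h before Triton WR 1339 (200 mg/kg ip, aqueous solution). Blood is drawn from the aorta 24 h after Triton, and plasma total cholesterol, LDL-cholesterol and triglyceride are determined. Groups of four to six rats; Student's t-test.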

The subject of assay [3] is Rattus norvegicus. In words: Hypolipidemic activity as percentage decrease in plasma levels of the triglyceride at 168 administered perorally in rats. The class given is functional. The essentials:
as §2

Assay [4] deals with Rattus norvegicus. Briefly: Hypolipidemic activity as percentage decrease in plasma levels of the cholesterol at 56 uM/kg administered intraperitoneally in rats. Type of assay: functional. The essentials:
as §1

The subject of assay [5] is Rattus norvegicus. In words: Hypolipidemic activity as percentage decrease in plasma levels of the LDL-cholesterol at 56 uM/kg administered intraperitoneally in rats. Type of assay: functional. The essentials: as §1
In assay [6] the test system is Rattus norvegicus. Briefly: Hypolipidemic activity as percentage decrease in plasma levels of the cholesterol at 168 administered perorally in rats. The class given is functional. The method, boiled down: as §2
Assay [7] is described as follows: In vitro percentage release of nitric oxide. The method, boiled down: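 Nitric oxide release measured spectrophotometrically at 540 nm with a commercial kit. Determinations at least in duplicate.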

The source of these data is ChEMBL document CHEMBL1136011, “Nitric oxide releasing morpholine derivatives as hypolipidemic and antioxidant agents” (J Med Chem, 2002).

Turning to `CN1CCOC(OCCCO[N+](=O)[O-])(c2ccc(-c3ccccc3)cc2)C1` (stereo not drawn), the Decrease in assay [1] came out at 85%; in assay [2], 36%; in assay [3], 54%; in assay [4], 63%; in assay [5], 47%; in assay [6], 40%. The compound also displayed a % release of nitric oxide in assay [7] of 17.3%.
As for `O=[N+]([O-])OCCCOC1(c2ccc(-c3ccccc3)cc2)CN2CCCCC2CO1` (stereo not drawn), the values for the Decrease in assay [1], in assay [4] and in assay [5] were 37%, 20% and 25%, respectively. Also, the % release of nitric oxide in assay [7] amounted to 4.6%.
In assay [7], `CC(=O)N[C@@H](C(=O)O)C(C)(C)SN=O` registered a % release of nitric oxide of 56.7%.
In the case of `CC(C)(Sc1cc(C(C)(C)C)c(O)c(C(C)(C)C)c1)Sc1cc(C(C)(C)C)c(O)c(C(C)(C)C)c1` [PROBUCOL], the Decrease came out at 11% in assay [1], 18% in assay [4] and 18% in assay [5].
`CN1CC(OCCCO[N+](=O)[O-])(c2ccc(-c3ccccc3)cc2)OC2CCCCC21` (stereo not drawn): the Decrease in assay [1] is 38%; in assay [4], 23%; in assay [5], 1%. This compound also showed a % release of nitric oxide in assay [7] of 1%.
Take `CN1CCOC(OCCCO[N+](=O)[O-])(c2ccccc2)C1` (stereo not drawn): the Decrease in assay [1] is 45%; in assay [4] it was 20%; in assay [5], 43%. The % release of nitric oxide in assay [7] is 27.2 µM µM-1.
